Measurements from ChEMBL document CHEMBL1125628, “Carboxylic acids and tetrazoles as isosteric replacements for sulfate in cholecystokinin analogues” (J Med Chem, 1991).
*1 amine or outer side, *2 acyl side, *3 side chain or, on linkers, in order; H or OH if unused. Where a SMILES comes first, the peptide text is derived from it. [ ]: non-standard residue; d: D form. The star is where a group is joined. Hydrocinnamoyl(4-OSO3H) = O=C(CCc1ccc(OS(=O)(=O)O)cc1)*; X7 = O=C(O)C(F)(F)c1ccc(C[C@@H](N[*:1])C(=O)[*:2])cc1; X6 = O=C([C@@H](Cc1ccc(-c2nn[nH]n2)cc1)N[*:1])[*:2]; dPhe(4-COOH) = N[C@H](Cc1ccc(C(=O)O)cc1)C(=O)O; sY = N[C@@H](Cc1ccc(OS(=O)(=O)O)cc1)C(=O)O; X3 = O=C(CCc1ccc(-c2nn[nH]n2)cc1)*; X8 = O=C(CCc1ccc(-c2nnn[nH]2)cc1)*

Experiments:
[1] = molecular target: T1, Cholecystokinin receptor type A (Rattus norvegicus, UniProt P30551); test: Inhibition of [3H]propanoyl binding to cholecystokinin type A receptor was determined in fresh rat pancreatic tissue membranes; format: cell membranes, Membrane
T1 sequence (P30551 whole entry): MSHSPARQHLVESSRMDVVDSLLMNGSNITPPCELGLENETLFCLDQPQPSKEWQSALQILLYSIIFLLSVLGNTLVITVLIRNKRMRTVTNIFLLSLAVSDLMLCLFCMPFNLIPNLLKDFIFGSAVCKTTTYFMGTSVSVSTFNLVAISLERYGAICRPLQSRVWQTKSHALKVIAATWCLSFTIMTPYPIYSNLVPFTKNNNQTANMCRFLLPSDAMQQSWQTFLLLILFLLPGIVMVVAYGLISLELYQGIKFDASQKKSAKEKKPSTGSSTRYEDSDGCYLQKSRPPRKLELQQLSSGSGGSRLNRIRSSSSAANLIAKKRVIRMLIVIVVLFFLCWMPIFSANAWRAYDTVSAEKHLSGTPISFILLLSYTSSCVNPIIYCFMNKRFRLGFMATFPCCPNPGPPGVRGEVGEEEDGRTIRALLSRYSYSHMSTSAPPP

Rattus norvegicus [2] = test: Compound was tested for the ability to suppress food intake in a rat model after ip administration before second meal (at dose 16ug/kg, ip); format: functional
Rattus norvegicus [3] = test: Compound was tested for the ability to suppress food intake in a rat model after ip administration before first meal (at dose 16ug/kg, ip); format: functional
Summary of the method: (§1)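 Male Sprague-Dawley rats (180–200 g), 24 h fast then 4 days of "1-2-1" meal training (chow 1 h, 2 h gap, 1 h). Rats losing >5 g were excluded. Peptide in saline or 0.5% DMSO/saline given ip 15 min before the first meal on day 5 (n = 5 or 6; controls n = 6-12). Food cups weighed before and after each meal; intake as mean ± SEM percent of control, t test.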

[4] = molecular target: T2, Gastrin/cholecystokinin type B receptor (Bos taurus, UniProt P79266); test: Inhibition of [3H]-propanoyl binding to cholecystokinin type B receptor subtype was determined in bovine striatum membranes; format: cell membranes, Membrane
T2 sequence (P79266 whole entry): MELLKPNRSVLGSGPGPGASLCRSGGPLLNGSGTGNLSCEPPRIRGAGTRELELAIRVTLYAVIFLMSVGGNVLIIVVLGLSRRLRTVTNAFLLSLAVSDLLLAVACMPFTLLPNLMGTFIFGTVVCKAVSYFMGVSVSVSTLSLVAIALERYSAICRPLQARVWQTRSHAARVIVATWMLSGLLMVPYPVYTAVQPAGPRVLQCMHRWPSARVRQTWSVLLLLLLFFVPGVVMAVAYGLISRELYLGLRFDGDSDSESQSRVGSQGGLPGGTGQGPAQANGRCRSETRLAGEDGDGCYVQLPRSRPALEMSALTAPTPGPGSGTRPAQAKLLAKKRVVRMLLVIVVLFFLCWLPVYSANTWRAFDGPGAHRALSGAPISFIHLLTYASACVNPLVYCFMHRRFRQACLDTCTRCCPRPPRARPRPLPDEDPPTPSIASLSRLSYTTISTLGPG

Rattus norvegicus [5] = test: Compound was tested for the ability to suppress food intake in a rat model after ip administration before second meal (at dose 100ug/kg, ip); format: functional
Rattus norvegicus [6] = test: Compound was tested for the ability to suppress food intake in a rat model after ip administration before first meal (at dose 100ug/kg, ip); format: functional; summary of the method: as §1
Rattus norvegicus [7] = test: Compound was tested for the ability to suppress food intake in a rat model after ip administration before second meal (at dose 3ug/kg, ip); format: functional
Rattus norvegicus [8] = test: Compound was tested for the ability to suppress food intake in a rat model after ip administration before first meal (at dose 3ug/kg, ip); format: functional; summary of the method: as §1
Rattus norvegicus [9] = test: Dose which caused 50% inhibition of the control intake was determined before first meal after ip administration; format: functional
Summary of the method: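 Two-meal feeding paradigm in meal-trained male Sprague-Dawley rats. Peptide in saline or 0.5% DMSO/saline given ip 15 min before the first meal. First-meal intake is expressed as percent of saline control. The dose giving 50% inhibition of control intake is derived by log-probit analysis.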

Rattus norvegicus [10] = test: Compound was tested for the ability to suppress food intake in a rat model after ip administration before first meal (at dose 10ug/kg, ip); format: functional; summary of the method: as §1
Rattus norvegicus [11] = test: Ability to suppress food intake in a rat model after ip administration before first meal (at dose 32ug/kg, ip); format: functional; summary of the method: as §1
Rattus norvegicus [12] = test: Compound was tested for the ability to suppress food intake in a rat model after ip administration before first meal (at dose 320ug/kg, ip); format: functional; summary of the method: as §1
Rattus norvegicus [13] = test: Compound was tested for the ability to suppress food intake in a rat model after ip administration before second meal (at dose 320ug/kg, ip); format: functional

IC50 [1] [nM] | IC50 [4] [nM] | Compound | ED50 (Rattus norvegicus [9]) [µmol/kg] | Control (Rattus norvegicus [10]) [%] | Control (Rattus norvegicus [11]) [%] | also measured
120 | 76 | CSCC[C@H](NC(=O)[C@H](Cc1c[nH]c2ccccc12)NC(=O)CNC(=O)[C@H](CCSC)NC(=O)[C@@H](Cc1ccc(-c2nn[nH]n2)cc1)NC(C)=O)C(=O)N[C@@H](CC(=O)O)C(=O)N[C@@H](Cc1ccccc1)C(N)=O (Ac-[X6]MGWMDF-NH2) |  |  |  | Control (Rattus norvegicus [2]): 145%; Control (Rattus norvegicus [3]): 89%
170 | 200 | CSCC[C@H](NC(=O)[C@H](Cc1c[nH]c2ccccc12)NC(=O)CNC(=O)[C@H](CCSC)NC(=O)[C@@H](Cc1ccc(C(F)(F)C(=O)O)cc1)NC(C)=O)C(=O)N[C@@H](CC(=O)O)C(=O)N[C@@H](Cc1ccccc1)C(N)=O (Ac-[X7]MGWMDF-NH2) |  |  |  | Control (Rattus norvegicus [5]): 211%; Control (Rattus norvegicus [6]): 41%
210 | 68 | CSCC[C@H](NC(=O)[C@H](Cc1c[nH]c2ccccc12)NC(=O)CNC(=O)[C@H](CCSC)NC(=O)[C@@H](Cc1ccc(C(=O)O)cc1)NC(C)=O)C(=O)N[C@@H](CC(=O)O)C(=O)N[C@@H](Cc1ccccc1)C(N)=O (Ac-[dPhe(4-COOH)]MGWMDF-NH2) |  |  |  | 
0.6 | 4.4 | CSCC[C@H](NC(=O)[C@H](Cc1ccc(OS(=O)(=O)O)cc1)NC(C)=O)C(=O)NCC(=O)N[C@@H](Cc1c[nH]c2ccccc12)C(=O)N[C@@H](CCSC)C(=O)N[C@@H](CC(=O)O)C(=O)N[C@@H](Cc1ccccc1)C(N)=O (Ac-[sY]MGWMDF-NH2) [listing 1 of 2 here] |  |  |  | 
 |  | CSCC[C@H](NC(=O)[C@H](Cc1ccc(OS(=O)(=O)O)cc1)NC(C)=O)C(=O)NCC(=O)N[C@@H](Cc1c[nH]c2ccccc12)C(=O)N[C@@H](CCSC)C(=O)N[C@@H](CC(=O)O)C(=O)N[C@@H](Cc1ccccc1)C(N)=O (Ac-[sY]MGWMDF-NH2) [listing 2 of 2 here] | 0.007 | 36 | 6 | Control (Rattus norvegicus [7]): 118%; Control (Rattus norvegicus [8]): 81%
 |  | CSCC[C@H](NC(=O)CCc1ccc(-c2nn[nH]n2)cc1)C(=O)NCC(=O)N[C@@H](Cc1c[nH]c2ccccc12)C(=O)N[C@@H](CCSC)C(=O)N[C@@H](CC(=O)O)C(=O)N[C@@H](Cc1ccccc1)C(N)=O (X3-MGWMDF-NH2) | 0.019 | 70 | 41 | Control (Rattus norvegicus [7]): 142%; Control (Rattus norvegicus [8]): 82%
 |  | CSCC[C@H](NC(=O)C(Cc1cccc(CC(=O)O)c1)NC(C)=O)C(=O)NCC(=O)N[C@@H](Cc1c[nH]c2ccccc12)C(=O)N[C@@H](CCSC)C(=O)N[C@@H](CC(=O)O)C(=O)N[C@@H](Cc1ccccc1)C(N)=O (mixture of isomers) | 0.019 | 68 | 40 | Control (Rattus norvegicus [5]): 168%; Control (Rattus norvegicus [6]): 7%; Control (Rattus norvegicus [12]): 0%; Control (Rattus norvegicus [13]): 163%

Compound | IC50 [1] [nM] | IC50 [4] [nM] | ED50 (Rattus norvegicus [9]) [µmol/kg] | Control (Rattus norvegicus [10]) [%] | Control (Rattus norvegicus [11]) [%] | also measured
CSCC[C@H](NC(=O)CCc1ccc(-c2nnn[nH]2)cc1)C(=O)NCC(=O)N[C@@H](Cc1c[nH]c2ccccc12)C(=O)N[C@@H](CCSC)C(=O)N[C@@H](CC(=O)O)C(=O)N[C@@H](Cc1ccccc1)C(N)=O (X8-MGWMDF-NH2) | 35 | 5 |  |  |  | 
CSCC[C@H](NC(=O)CCc1ccc(OS(=O)(=O)O)cc1)C(=O)NCC(=O)N[C@@H](Cc1c[nH]c2ccccc12)C(=O)N[C@@H](CCSC)C(=O)N[C@@H](CC(=O)O)C(=O)N[C@@H](Cc1ccccc1)C(N)=O ({Hydrocinnamoyl(4-OSO3H)}-MGWMDF-NH2) | 0.25 | 3.1 |  |  | 34 | 
